Measurements pooled from the literature.
Protocols differ between the studies behind these lines.
DYRK1A: Dual specificity tyrosine-phosphorylation-regulated kinase 1A (DYRK1A, Homo sapiens, UniProt Q13627)
ADRA1D: Alpha-1D adrenergic receptor (ADRA1D, Homo sapiens, UniProt P25100)
PDGFRB: Platelet-derived growth factor receptor beta (PDGFRB, Homo sapiens, UniProt P09619)

| Compound | target | test | conditions | quantity | value |
| --- | --- | --- | --- | --- | --- |
| C#Cc1cc(-c2cc(Nc3nc(N[C@@H](C)c4ccc(F)cn4)ncc3Cl)n[nH]2)ccc1C=O | Dual specificity tyrosine-phosphorylation-regulated kinase 3 (DYRK3, Homo sapiens, UniProt O43781) | enzyme activity, inhibitor | 0.2 µM | inhibition | 4.84% |
| O=C1C2C3CC(C(Br)C3Br)C2C(=O)N1CC1CCCO1 (centres unmarked) | DYRK1A | enzyme activity, inhibitor, ADP detection | 10 µM | inhibition | 41.5% |
| Nc1ncnc2c1ncn2[C@@H]1O[C@H](COP(=O)(O)OP(=O)(O)O)[C@@H](O)[C@H]1O | Inositol-tetrakisphosphate 1-kinase (Homo sapiens, UniProt Q13572) | enzyme activity, substrate | – | Km | 1.5 µM |
| Cc1cc(F)cc2c(CCC(=O)N[C@@H]3C(=O)NC[C@H]3O)c(-c3ccc(F)cc3)[nH]c12 | Muscarinic acetylcholine receptor M3 (CHRM3, Homo sapiens, UniProt P20309) | cell-free assay | 10 µM | inhibition | 0% |
| CCCCC(=O)Nc1ccc(-c2ccc3ncn(CCC)c(=O)c3c2)cn1 | Serine/threonine-protein kinase 25 (STK25, Homo sapiens, UniProt O00506) | binding, competition with immobilised ligand | 0.5 µM | remaining binding | 85% |
| Cc1cc(O)c(-c2ccc([C@@H](C)CN(C)C)cc2)c2c1[nH]c(=O)c1sccc12 | Ephrin type-B receptor 3 (EPHB3, Homo sapiens, UniProt P54753) | cell-free assay, inhibitor | 0.1 µM | inhibition | -4.48% |
| CC(=O)ON=C1C=CC(=C(C#N)c2ccccc2)C=C1 | DYRK1A | enzyme activity, inhibitor, ADP detection | 20 µM | activity vs control | 82% |
| Clc1ccc(-c2cn[nH]c2)s1 | DYRK1A | enzyme activity, inhibitor, ADP detection | 10 µM | inhibition | 52.5% |
| NC/C(=C\F)COc1cccc(Cn2c(=S)[nH]c(=O)c3[nH]cnc32)c1 | ADRA1D | ligand displacement, radioligand | 10 µM | inhibition | < 50% |
| C1=C/COCc2cc(ccc2OCCN2CCCC2)Nc2nccc(n2)-c2cccc(c2)COC/1 | PDGFRB | binding | 0.1 µM | remaining binding | 32% |
| N#Cc1ccc(NC(=O)Nc2ccccc2)cc1 | PDGFRB | cell-free assay, competition with immobilised ligand | 25 µM | remaining binding | 33% |
| COc1ccc2oc(-c3ccc4nc(N)oc4c3)c/c(=N\c3ccccc3NC(=O)CCN)c2c1 | Dual specificity tyrosine-phosphorylation-regulated kinase 1B (DYRK1B, Homo sapiens, UniProt Q9Y463) | binding, competition with immobilised ligand | 1 µM | remaining binding | 102% |
| Brc1cc(Br)c2ccncc2c1Br | DYRK1A | enzyme activity, inhibitor, ADP detection | 10 µM | inhibition | 41.5% |
| CN(C)CCOC(=O)COc1ccc(Cl)cc1 | ADRA1D | ligand displacement, radioligand | 1 µM, cell membranes | inhibition | 0% |
